Published values collected from several papers.
Protocols differ between the studies behind these lines.
F2: Prothrombin (F2, Homo sapiens, UniProt P00734)
CDK7 with cyclin H: Cyclin-dependent kinase 7, with cyclin H (CDK7, Homo sapiens, UniProt P50613)
PDE4D: 3',5'-cyclic-AMP phosphodiesterase 4D (PDE4D, Homo sapiens, UniProt Q08499)
PPP3CA: Protein phosphatase 3 catalytic subunit alpha (PPP3CA, Homo sapiens, UniProt Q08209)
PTGER4: Prostaglandin E2 receptor EP4 subtype (PTGER4, Homo sapiens, UniProt P35408)

| SMILES | target | assay | setting | inhibition [%] |
| --- | --- | --- | --- | --- |
| N=C(N)Nc1ccc(C(=O)Nc2ccc3c(c2)B(O)OC3)cc1 | F2 | enzyme activity, inhibitor | 50 µM | 10.7 |
| COc1ccc(CC2NCCc3cc(OC)c(OC)cc32)cc1OC (centres unmarked) | CDK7 with cyclin H | enzyme activity, inhibitor, ADP detection | 10 µM | 22.5 |
| O=C(O)CC(O)(CC(=O)O)C(=O)O | PDE4D | enzyme activity, inhibitor, radiometric | 50 µM | 99.2 |
| C=C[C@H]1CN2CC[C@H]1C[C@H]2[C@H](O)c1ccnc2ccccc12 | CDK7 with cyclin H | enzyme activity, inhibitor, ADP detection | 10 µM | -25.5 |
| c1ccc(C(NCCNC(c2ccccc2)c2ccccc2)c2ccccc2)cc1 | PPP3CA | enzyme activity, inhibitor | 10 µM | 32 |
| O=C(Nc1cccnn1)N1CCN([C@@H]2CCOc3cc(C(F)(F)F)ccc32)CC1 | PDE4D | enzyme activity, inhibitor | 20 µM | 1 |
| O=C(/C=C/c1ccc(O)cc1)c1ccc(O)cc1O | PDE4D | enzyme activity, inhibitor, radiometric | 5 µM | -6.18 |
| COc1cc(CNC(=O)CCCC/C=C/C(C)C)ccc1O | CDK7 with cyclin H | enzyme activity, inhibitor, ADP detection | 10 µM | 31.4 |
| COc1cc(Nc2ncc(F)c(Nc3ccc4c(n3)NC(=O)C(C)(C)O4)n2)cc(OC)c1OC | Mitogen-activated protein kinase 7 (MAPK7, Homo sapiens, UniProt Q13164) | binding, competition with immobilised ligand | 10 µM | 19 |
| CN1CCc2cc3c(cc2[C@H]1[C@@H]1OC(=O)c2c1ccc1c2OCO1)OCO3 | CDK7 with cyclin H | enzyme activity, inhibitor, ADP detection | 10 µM | 22 |
| C=C(C)[C@@H]1CC=C2C(=CC[C@]3(C)[C@@H]([C@@H](CCC=C(C)C)C(=O)O)[C@H](O)C[C@@]23C)[C@@]1(C)CCC(=O)O | PDE4D | enzyme activity, inhibitor, radiometric | 5 µM | 54.3 |
| COc1cc2c(c(OC)c1OC)-c1ccc(OC)c(=O)cc1[C@@H](NC(C)=O)CC2 | CDK7 with cyclin H | enzyme activity, inhibitor, ADP detection | 10 µM | -0.4 |
| C#Cc1n[nH]c2c(-c3cn(C(C)c4ccccn4)c(=O)[nH]c3=O)cc(F)cc12 (centres unmarked) | Tyrosine-protein kinase SYK (SYK, Homo sapiens, UniProt P43405) | enzyme activity, inhibitor | 1 µM | -7.5 |
| O=C1C[C@@H](c2ccc(O[C@@H]3O[C@H](CO)[C@@H](O)[C@H](O)[C@H]3O)cc2)Oc2cc(O)ccc21 | PDE4D | enzyme activity, inhibitor, radiometric | 50 µM | 14 |
| CCN(CC)CCCC[C@H](NC(=O)[C@H](CC(C)C)NC(=O)[C@H](C)NC(=O)[C@H](Cc1ccccc1)NC(=O)c1ccc(C(C)(C)C)cc1)C(=O)N[C@@H](CO)C(=O)OC | PTGER4 | ligand displacement, radioligand | 10 µM | 5 |
| Cn1cc(-c2cccc(N3CCc4c(sc5c4CC(C)(C)C5)C3=O)c2CO)cc(Nc2ccncn2)c1=O | Protein kinase C gamma type (PRKCG, Homo sapiens, UniProt P05129) | enzyme activity, inhibitor | 1 µM | -1 |
| C[C@H](C(=O)N[C@H]1COc2ccccc2[C@@H]1S(C)(=O)=O)c1ccc(F)cc1 | PPP3CA | enzyme activity, inhibitor | 10 µM | 8 |
| C=CCc1ccc(O)c(-c2cc(CC=C)ccc2O)c1 | PDE4D | enzyme activity, inhibitor, radiometric | 50 µM | 42.7 |
| O=C(Nc1ccc2c(c1)B(O)OC2)c1cccc(OCc2ccc(Cl)cc2)c1 | F2 | enzyme activity, inhibitor | 50 µM | 13.7 |
| COc1cc(O)ccc1/C=C/C(=O)c1ccc(O)cc1 | PDE4D | enzyme activity, inhibitor, radiometric | 50 µM | 62.8 |
| COc1cc([C@@H]2c3cc4c(cc3[C@H](O)[C@H]3COC(=O)[C@H]23)OCO4)cc(OC)c1OC | CDK7 with cyclin H | enzyme activity, inhibitor, ADP detection | 10 µM | 17.2 |
| CC(C)N1CCC[C@H]1CNC(=O)c1cn(C2CCCC2)c(=O)c2c1c1ccccc1n2C | PTGER4 | ligand displacement, radioligand | 10 µM | 30 |
| O=c1c(O)c(-c2ccc(O)c(O)c2)oc2cc(O)cc(O)c12 | PDE4D | enzyme activity, inhibitor, radiometric | 5 µM | 75.2 |
| COc1ccc(Cc2nccc3cc(OC)c(OC)cc23)cc1OC | CDK7 with cyclin H | enzyme activity, inhibitor, ADP detection | 10 µM | -1.4 |
| O=c1c(O[C@@H]2O[C@H](CO)[C@@H](O)[C@H](O)[C@H]2O)c(-c2ccc(O)cc2)oc2cc(O)cc(O)c12 | PDE4D | enzyme activity, inhibitor, radiometric | 50 µM | 20.2 |
| CCOC(=O)C1=C(C)NC(c2ccccc2)=C(C(=O)OCc2ccccc2)C1C#Cc1ccccc1 (centres unmarked) | Adenosine receptor A2a (Adora2a, Mus musculus, UniProt Q60613) | ligand displacement, radioligand | 10 µM, cell membranes | 0 |
